Among the data in ChEMBL document CHEMBL1641479, “2-Substituted (S)-2-(3,3-dimethyl-1-oxo-10,10a-dihydroimidazo[1,5-b]isoquinolin-2(1H,3H,5H)-yl)acetic acids: Conformational prediction, synthesis, anti-thrombotic and vasodilative evaluation” (Bioorg Med Chem, 2011) are IC50, Activity and inhibition values, retold here.

A short description of test [1]: Antiplatelet activity against pig platelet assessed as inhibition of ADP-induced platelet aggregation by spectrophotometry. It counts as functional, cell-based. The settings on record: Sus scrofa. Put shortly:
(§1)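 Pig blood (six pigs) spun 1000 rpm 10 min for PRP, then 1500 rpm 10 min for PPP; PRP adjusted to 2×10^8 platelets/mL with autologous PPP. Compound (final 100 µM to 1 nM, diluted in NS from DMSO/NS stock) or NS added, then inducer at final PAF 0.1 µM, ADP 10 µM, AA 350 µM or thrombin 0.1 U/mL.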

For a further test, the system named is Aorta. In words: Inhibition of noradrenaline-induced contraction in Wistar rat thoracic aortic ring assessed as vasorelaxant activity at 300 uM treated after noradrenaline challenge. Further details: scale not given: the % may be the effect or the level left. In kind it is functional. Put shortly: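 Male Wistar rats, 250–300 g, were decapitated and aortic strips were mounted in 37 °C Krebs solution (pH 7.4) gassed with 95% O2/5% CO2, connected to a tension transducer. Strips were contracted with 59 µM noradrenaline, washed, stabilised 30 min, then re-contracted with 59 µM noradrenaline. At peak contraction, compound in ethanol or ethanol alone was added and relaxation was recorded.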

Test [2] relates to Rattus norvegicus. The experiment in a line: Antithrombotic activity in Wistar rat assessed as thrombus weight at 10 nmol/kg, iv (reference value: 24.09 +/- 2.33 mg). It counts as functional.
A short description of test [3]: Antiplatelet activity against pig platelet assessed as inhibition of PAF-induced platelet aggregation by spectrophotometry. It counts as functional, cell-based. Particulars: Sus scrofa. Put shortly: as §1
The nature of test [4]: Antiplatelet activity against pig platelet assessed as inhibition of thrombin-induced platelet aggregation by spectrophotometry. It counts as functional, cell-based. Particulars: Sus scrofa. The method in brief:
as §1

Test [5] is described as follows: Antiplatelet activity against pig platelet assessed as inhibition of arachidonic acid-induced platelet aggregation by spectrophotometry. Particulars: Sus scrofa. It counts as functional, cell-based. Put shortly:
as §1

A short description of test [6]: Antiplatelet activity against pig platelet assessed as inhibition of arachidonic acid-induced platelet aggregation at 10 uM by spectrophotometry. In kind it is functional. Particulars: Sus scrofa. Put shortly: as §1
Test [7] concerns Rattus norvegicus. In words: Antithrombotic activity in Wistar rat assessed as thrombus weight at 15 umol/kg, iv (reference value: 24.09 +/- 2.33 mg). It counts as functional.
Test [8] has as its system Rattus norvegicus. In words: Antithrombotic activity in Wistar rat assessed as thrombus weight at 15 umol/kg, iv (reference value: 25.99 +/- 2.41 mg). It counts as functional.
Test [9] is described as follows: Antiplatelet activity against pig platelet assessed as inhibition of PAF-induced platelet aggregation at 10 uM by spectrophotometry. In kind it is functional. The settings on record: Sus scrofa. The method in brief: as §1
The nature of test [10]: Antiplatelet activity against pig platelet assessed as inhibition of ADP-induced platelet aggregation at 10 uM by spectrophotometry. In kind it is functional. Particulars: Sus scrofa. Put shortly:
as §1

Test [11] is described as follows: Antiplatelet activity against pig platelet assessed as inhibition of thrombin-induced platelet aggregation at 10 uM by spectrophotometry. It counts as functional. The settings on record: Sus scrofa. The method in brief:
as §1

The test system of test [12] is Rattus norvegicus. The experiment in a line: Antithrombotic activity in Wistar rat assessed as thrombus weight at 100 nmol/kg, iv (reference value: 22.09 +/- 3.33 mg). In kind it is functional.
The subject of test [13] is Rattus norvegicus. In words: Antithrombotic activity in iv dosed Wistar rat assessed as decrease in thrombus weight. In kind it is functional, organism-based.
The subject of test [14] is Rattus norvegicus. In words: Antithrombotic activity in Wistar rat assessed as thrombus weight at 1 nmol/kg, iv (reference value: 22.09 +/- 3.33 mg). In kind it is functional.
Test [15] deals with Rattus norvegicus. The experiment in a line: Antithrombotic activity in Wistar rat assessed as thrombus weight at 15 umol/kg, iv (reference value: 28.54 +/- 2.62 mg). In kind it is functional.
Test [16] concerns Rattus norvegicus. In words: Antithrombotic activity in Wistar rat assessed as thrombus weight at 167 umol/kg, iv (reference value: 24.09 +/- 2.33 mg). It counts as functional.
Test [17] concerns Rattus norvegicus. In words: Antithrombotic activity in Wistar rat assessed as thrombus weight at 167 umol/kg, iv (reference value: 28.54 +/- 2.62 mg). It counts as functional.
For test [18], the system named is Rattus norvegicus. In words: Antithrombotic activity in Wistar rat assessed as thrombus weight at 167 umol/kg, iv (reference value: 25.99 +/- 2.41 mg). It counts as functional.

Where “and” joins values, the source holds several entries; their conditions need not be identical. Identical values can stand only once.

Regarding `CC1(C)N2Cc3ccccc3C[C@H]2C(=O)N1[C@@H](Cc1ccccc1)C(=O)O`, the IC50 stood at 163 nM in [1], 496 nM in test [3], 578 nM in [4] and 277 nM in [5]. The figures for the Activity with Aorta and in the test on Rattus norvegicus [2] were 26.61% and 13.27 mg, respectively.
Turning to `O=C(O)[C@@H]1Cc2ccccc2CN1`, the IC50 in test [1] was found to be 542 nM; in test [3], 944 nM; in [4], 980 nM; in test [5], 481 nM. Also, the inhibition at 10 µM turned out to be 10.4% in test [6], 13.5% in [9], 10.7% in test [10] and 14.5% in test [11]. The results for the Activity with Rattus norvegicus [7] and in the test on Rattus norvegicus [8] were 22.01 mg and 22.22 mg, respectively.
Regarding `CC1(C)N2Cc3ccccc3C[C@H]2C(=O)N1[C@@H](CC(=O)O)C(=O)O`, the IC50 was found to be 294 nM in [1], 801 nM in test [3], 932 nM in [4] and 447 nM in test [5]. Also, the Activity with Aorta came out at 2.89%; with Rattus norvegicus [2], 21.41 mg.
Regarding `C[C@@H](C(=O)O)N1C(=O)[C@@H]2Cc3ccccc3CN2C1(C)C`, the IC50 was 200 nM in [1], 576 nM in test [3], 677 nM in [4] and 324 nM in test [5]. Further, the figures for the Activity in the test on Aorta and with Rattus norvegicus [2] were 8.41% and 15.45 mg, respectively.
For `CC(C)[C@@H](C(=O)O)N1C(=O)[C@@H]2Cc3ccccc3CN2C1(C)C`, the IC50 in test [1] was determined as 175 nM; in test [3], 525 nM; in test [4], 610 nM; in test [5] it was 292 nM. Further, the Activity with Aorta was 16%; in the test on Rattus norvegicus [2], 14.01 mg.
Turning to `CC1(C)N2Cc3ccccc3C[C@H]2C(=O)N1[C@@H](CCCCN)C(=O)O`, the IC50 in test [1] turned out to be 191 nM; in test [3] it was 561 nM; in test [4] it was 652 nM; in [5], 313 nM. For the same compound, the values for the Activity in the test with Aorta and in the test with Rattus norvegicus [2] were 12.01% and 14.98 mg, respectively.
Consider `CC1(C)N2Cc3ccccc3C[C@H]2C(=O)N1[C@@H](CC(N)=O)C(=O)O`, for which the IC50 in test [1] amounted to 283 nM; in test [3], 777 nM; in [4], 903 nM; in test [5] it was 433 nM. For the same compound, the Activity with Aorta is on record as 3.89%; in the test with Rattus norvegicus [2], 20.75 mg.
For the compound `CCC(C)[C@@H](C(=O)O)N1C(=O)[C@@H]2Cc3ccccc3CN2C1(C)C` (stereo partly drawn), the IC50 in test [1] was 158 nM; in [3], 486 nM; in test [4] it was 565 nM; in [5], 271 nM. Also, the Activity is 34.29% in the test on Aorta and 12.99 mg in the test with Rattus norvegicus [2].
For `CC1(C)N2Cc3ccccc3C[C@H]2C(=O)N1[C@@H](CCC(=O)O)C(=O)O`, the IC50 in [1] amounted to 248 nM; in [3], 695 nM; in [4] it was 808 nM; in [5], 388 nM. In addition, the Activity in the test with Aorta turned out to be 4.33%; in the test with Rattus norvegicus [2] it was 18.57 mg.
With `CC1(C)N2Cc3ccccc3C[C@H]2C(=O)N1[C@@H](CCCNC(=N)N)C(=O)O`, the IC50 in test [1] was 159 nM; in test [3], 486 nM; in [4], 567 nM; in test [5] it was 271 nM. Also, the Activity is given as 32.58% in the test on Aorta and 13.01 mg with Rattus norvegicus [2].
With `CC1(C)N2Cc3ccccc3C[C@H]2C(=O)N1[C@@H](CCC(N)=O)C(=O)O`, the IC50 in test [1] worked out at 182 nM; in test [3], 541 nM; in test [4], 629 nM; in test [5], 302 nM. In addition, the Activity is on record as 12.24% in the test with Aorta and 14.39 mg with Rattus norvegicus [2].
Consider `CC(O)[C@@H](C(=O)O)N1C(=O)[C@@H]2Cc3ccccc3CN2C1(C)C` (stereo partly drawn), for which the IC50 stood at 207 nM in test [1], 600 nM in test [3], 698 nM in [4] and 335 nM in [5]. Also, the Activity turned out to be 9.98% with Aorta and 16.04 mg in the test with Rattus norvegicus [2].
On to `CSCC[C@@H](C(=O)O)N1C(=O)[C@@H]2Cc3ccccc3CN2C1(C)C`, for which the concentration for half-maximal inhibition (IC50) in [1] is 264 nM; in test [3], 499 nM; in test [4] it was 852 nM; in [5] it was 408 nM. Moreover, the results for the Activity in the test on Aorta and in the test with Rattus norvegicus [2] were 5.58% and 19.56 mg, respectively.
`CC1(C)N2Cc3ccccc3C[C@H]2C(=O)N1[C@@H](Cc1ccc(O)cc1)C(=O)O`: the IC50 in [1] was 273 nM; in test [3], 752 nM; in test [4] it was 875 nM; in test [5], 420 nM. Besides, the Activity in the test on Aorta stood at 1.59%; with Rattus norvegicus [2] it was 20.1 mg.
Turning to `CC(C)C[C@@H](C(=O)O)N1C(=O)[C@@H]2Cc3ccccc3CN2C1(C)C`, the IC50 in test [1] came to 171 nM; in test [3] it was 515 nM; in test [4], 599 nM; in test [5], 287 nM. The Activity with Rattus norvegicus [12] was 10.02 mg; with Aorta, 30.14%; in the test on Rattus norvegicus [2], 12.99 mg and 13.79 mg; in the test with Rattus norvegicus [14] it was 20.67 mg. Moreover, in the test with Rattus norvegicus [13], the inhibition entry is “Dose-dependent effect”.
For the compound `CC1(C)N(CC(=O)O)C(=O)[C@@H]2Cc3ccccc3CN21`, the concentration for half-maximal inhibition (IC50) in test [1] turned out to be 173 nM; in test [3] it was 519 nM; in [4] it was 604 nM; in test [5] it was 290 nM. The Activity with Aorta was 21.11%; in the test with Rattus norvegicus [2], 14.39 mg and 13.89 mg.
Regarding `CC1(C)N2Cc3ccccc3C[C@H]2C(=O)N1[C@@H](CS)C(=O)O`, the IC50 came out at 180 nM in test [1], 535 nM in [3], 622 nM in test [4] and 299 nM in test [5]. For the same compound, the Activity is 16.57% in the test on Aorta and 14.36 mg in the test with Rattus norvegicus [2].
`CC(=O)Oc1ccccc1C(=O)O` [ASPIRIN]: the Activity worked out at 27.6 mg in the test with Rattus norvegicus [15], 13.22 mg in the test on Rattus norvegicus [16], 13.22 mg in the test on Rattus norvegicus [17] and 15.01 mg with Rattus norvegicus [18].
